Data from ChEMBL document CHEMBL5678818, “Discovery of potent SOS1 inhibitors that block RAS activation via disruption of the RAS-SOS1 interaction” (Proc Natl Acad Sci U S A, 2019).
The source made the active and inactive calls. The calls are words filed in the database; no cut-off is given here.

What was measured:
SOS1-KRAS = SOS1-KRAS (Homo sapiens, UniProt Q07889); test: Inhibition of N-terminal GST-tagged recombinant human KRAS G12C mutant (1 to 169 residues) expressed in Escherichia coli/N-terminal His10-tagged wild-type recombinant human SOS1 catalytic domain (564 to 1049 residues) expressed in Escherichia coli protein-protein interaction preincubated for 2 mins with KRAS followed by SOS1 addition measured after 60 mins in presence of anti-6His-XL665 by HTRF analysis
[1] = molecular target: Epidermal growth factor receptor (Homo sapiens, UniProt P00533); test: Inhibition of human EGFR using biotin-aminohexyl-AEEEEYFELVAKKK as substrate preincubated for 15 mins followed by substrate/ATP addition measured after 20 mins by FRET assay
Homo sapiens [2] = species: Homo sapiens; test: (§1) Stabilization of N-terminal His10-tagged recombinant human KRAS G12C/C118S mutant (1 to 169 residues) expressed in Escherichia coli/N-terminal His10-tagged wild-type recombinant human SOS1 catalytic domain (564 to 1049 residues) expressed in Escherichia coli by HTRF analysis
Summary of the method: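 HTRF equilibrium-binding read-out of KRASG12C_C118S with SOS1cat, detected by fluorescently labelled antibodies including a terbium donor. Signal normalized with DMSO control as 100% and no-SOS1cat wells as 0%. Data are mean ± SD, n = 4.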

Homo sapiens [3] = species: Homo sapiens; test: as §1, with “coli/Series S C1 sensor chip-immobilized biotinylated N-terminal” for “coli/N-terminal”, “coli at 100 to 500 uM measured for 360 secs” for “coli”, “SPR” for “HTRF”; conditions: dose 100-500 µM, time 360.0 sec
Summary of the method: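 SOS1cat is immobilized on the chip, and 250 nM KRASG12C_C118S is flowed over with or without test compound. Compound alone at 100, 250 and 500 µM is also injected to gauge unspecific binding to SOS1cat. Buffer injection serves as the blank.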

Homo sapiens [4] = species: Homo sapiens; test: Stabilization of N-terminal His10-tagged 15N-labeled recombinant human KRAS G12C/C118S mutant (1 to 169 residues) expressed in Escherichia coli/N-terminal His10-tagged wild-type recombinant human SOS1 catalytic domain (564 to 1049 residues) expressed in Escherichia coli at 1 mM incubated for 30 mins by 2D-NMR analysis

SOS1-KRAS, sequence (Q07889 whole entry, looked up, stated change not applied, the tested form may be a part): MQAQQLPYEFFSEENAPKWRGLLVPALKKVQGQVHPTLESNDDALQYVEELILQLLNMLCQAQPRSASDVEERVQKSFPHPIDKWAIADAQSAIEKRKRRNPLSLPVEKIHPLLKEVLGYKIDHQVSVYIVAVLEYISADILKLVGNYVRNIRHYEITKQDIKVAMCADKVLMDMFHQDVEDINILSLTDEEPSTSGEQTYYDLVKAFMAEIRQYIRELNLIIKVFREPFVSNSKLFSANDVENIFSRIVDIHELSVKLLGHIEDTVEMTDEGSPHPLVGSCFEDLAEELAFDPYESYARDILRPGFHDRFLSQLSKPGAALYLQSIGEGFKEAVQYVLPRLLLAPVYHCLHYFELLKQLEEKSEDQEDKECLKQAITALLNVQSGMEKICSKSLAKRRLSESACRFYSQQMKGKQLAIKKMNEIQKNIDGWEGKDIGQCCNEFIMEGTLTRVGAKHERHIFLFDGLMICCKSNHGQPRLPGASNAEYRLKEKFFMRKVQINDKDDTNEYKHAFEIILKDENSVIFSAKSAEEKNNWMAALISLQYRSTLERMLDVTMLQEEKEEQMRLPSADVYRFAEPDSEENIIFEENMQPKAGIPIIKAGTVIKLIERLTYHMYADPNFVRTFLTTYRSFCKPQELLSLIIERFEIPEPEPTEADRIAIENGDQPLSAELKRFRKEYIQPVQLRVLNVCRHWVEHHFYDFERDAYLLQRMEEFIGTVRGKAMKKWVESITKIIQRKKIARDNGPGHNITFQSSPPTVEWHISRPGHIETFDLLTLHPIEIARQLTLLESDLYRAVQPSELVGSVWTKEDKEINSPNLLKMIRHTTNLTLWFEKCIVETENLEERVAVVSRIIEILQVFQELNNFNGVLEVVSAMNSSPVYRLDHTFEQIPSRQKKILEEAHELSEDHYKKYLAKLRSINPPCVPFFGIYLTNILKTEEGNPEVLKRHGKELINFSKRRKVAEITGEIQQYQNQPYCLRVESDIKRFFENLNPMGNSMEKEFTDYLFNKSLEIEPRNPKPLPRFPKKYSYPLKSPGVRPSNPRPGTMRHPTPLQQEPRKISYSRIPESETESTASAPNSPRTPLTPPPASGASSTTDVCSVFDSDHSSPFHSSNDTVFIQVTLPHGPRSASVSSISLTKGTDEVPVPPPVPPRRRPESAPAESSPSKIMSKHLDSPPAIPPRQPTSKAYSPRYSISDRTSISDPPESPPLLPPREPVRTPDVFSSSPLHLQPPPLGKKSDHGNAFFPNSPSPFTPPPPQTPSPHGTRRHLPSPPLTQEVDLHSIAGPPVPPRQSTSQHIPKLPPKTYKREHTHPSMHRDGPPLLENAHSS
Epidermal growth factor receptor, sequence (P00533 whole entry, the tested form may be a part): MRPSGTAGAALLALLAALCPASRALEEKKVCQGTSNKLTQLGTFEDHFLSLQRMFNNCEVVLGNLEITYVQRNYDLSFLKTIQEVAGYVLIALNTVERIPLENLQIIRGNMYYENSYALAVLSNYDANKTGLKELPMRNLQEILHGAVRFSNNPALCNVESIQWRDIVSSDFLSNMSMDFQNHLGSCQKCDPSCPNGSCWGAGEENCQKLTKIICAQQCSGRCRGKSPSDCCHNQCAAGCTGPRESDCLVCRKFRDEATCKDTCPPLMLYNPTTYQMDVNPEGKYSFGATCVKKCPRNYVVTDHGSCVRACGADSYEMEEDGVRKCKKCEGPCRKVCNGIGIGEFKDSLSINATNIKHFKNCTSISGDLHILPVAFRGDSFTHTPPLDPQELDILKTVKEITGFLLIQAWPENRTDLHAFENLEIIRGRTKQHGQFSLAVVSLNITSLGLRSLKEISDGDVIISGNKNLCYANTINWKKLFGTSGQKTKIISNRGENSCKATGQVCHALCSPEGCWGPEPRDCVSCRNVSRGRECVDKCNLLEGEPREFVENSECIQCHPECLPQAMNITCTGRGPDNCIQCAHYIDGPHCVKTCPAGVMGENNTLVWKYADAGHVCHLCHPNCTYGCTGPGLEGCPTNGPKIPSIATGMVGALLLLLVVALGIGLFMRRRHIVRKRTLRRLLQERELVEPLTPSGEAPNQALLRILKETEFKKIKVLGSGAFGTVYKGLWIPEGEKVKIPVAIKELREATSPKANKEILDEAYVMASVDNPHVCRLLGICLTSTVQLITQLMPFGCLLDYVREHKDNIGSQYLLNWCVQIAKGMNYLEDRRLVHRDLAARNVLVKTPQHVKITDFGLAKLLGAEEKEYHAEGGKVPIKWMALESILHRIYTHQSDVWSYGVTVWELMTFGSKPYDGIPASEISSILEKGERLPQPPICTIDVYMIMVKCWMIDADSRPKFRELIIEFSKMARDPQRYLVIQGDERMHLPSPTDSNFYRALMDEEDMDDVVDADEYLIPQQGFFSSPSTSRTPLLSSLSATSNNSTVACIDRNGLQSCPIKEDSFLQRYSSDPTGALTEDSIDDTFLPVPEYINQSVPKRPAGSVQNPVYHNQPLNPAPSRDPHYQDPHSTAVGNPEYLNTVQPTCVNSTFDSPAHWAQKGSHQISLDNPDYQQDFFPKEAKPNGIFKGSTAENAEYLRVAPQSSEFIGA

Structure (SMILES)	IC50 (SOS1-KRAS)	further results
COc1cc2nc(C)nc(NC(C)c3ccc(-c4ccccc4CO)s3)c2cc1OC (configuration not stated)	280 nM	
COc1cc2ccnc(N[C@H](C)c3cccc4ccccc34)c2cc1OC	12200 nM	IC50 [1]: > 20000 nM
COc1cc2nc(C)nc(N(C)[C@H](C)c3cccc(Br)c3)c2cc1OC	> 20000 nM	IC50 [1]: > 20000 nM
COc1cc2nc(C)nc(NC(C)c3ccc(-c4ccccc4CNCCO)s3)c2cc1OC (configuration not stated)	46 nM	
COc1cc2nc(C)nc(N[C@H](C)c3cccc4ccccc34)c2cc1OC		IC50 [1]: > 20000 nM
COc1cc2nc(C)nc(NC(C)c3ccc(-c4ccccc4CNCC(F)(F)F)s3)c2cc1OC (configuration not stated)	3150 nM	
CCCCNCc1ccccc1-c1ccc(C(C)Nc2nc(C)nc3cc(OC)c(OC)cc23)s1 (configuration not stated)	98 nM	
COc1cc2nc(C)nc(NC(C)c3ccc(-c4ccccc4C(N)=O)s3)c2cc1OC (configuration not stated)	3210 nM	
COc1cc2nc(C)nc(NC(C)c3ccc(-c4ccccc4CN4CCC4)s3)c2cc1OC (configuration not stated)	76 nM	
NCCCc1ccc(Cl)cc1		Activity (Homo sapiens [2]): Active; Activity (Homo sapiens [3]): Active; Activity (Homo sapiens [4]): Active
COc1cc2nc(C)nc(NC(C)c3ccc(-c4ccccc4C#N)s3)c2cc1OC (configuration not stated)	590 nM	
COc1cc2nc(C)nc(NC(C)c3ccc(-c4ccccc4[C@H](C)N)s3)c2cc1OC (some centres not stated)	230 nM	
COc1cc2nc(C)nc(N[C@H](C)c3cccc(Br)c3)c2cc1OC	170 nM	IC50 [1]: > 20000 nM
COc1cc2nc(C)nc(NC(C)c3ccc(-c4ccccc4CNCC(F)F)s3)c2cc1OC (configuration not stated)	780 nM	
CNCc1ccccc1-c1ccc(C(C)Nc2nc(C)nc3cc(OC)c(OC)cc23)s1 (configuration not stated)	41 nM	
COc1cc2nc(C)nc(NC(C)c3ccc(-c4ccccc4CN4CC(F)C4)s3)c2cc1OC (configuration not stated)	410 nM	
COc1cc2nc(C)nc(NC(C)c3ccc(-c4ccccc4CCN)s3)c2cc1OC (configuration not stated)	51 nM	
